Data as given in ChEMBL document CHEMBL4028901, “Novel Antitubercular 6-Dialkylaminopyrimidine Carboxamides from Phenotypic Whole-Cell High Throughput Screening of a SoftFocus Library: Structure-Activity Relationship and Target Identification Studies” (J Med Chem, 2017).
≈ marks a conversion by molar mass, not a printed value.

Experiments:
Vero = test: Cytotoxicity against African green monkey Vero cells assessed as reduction in cell viability by MTT assay; assay type: cell-based; conditions: Chlorocebus sabaeus
In short: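 MTT assay in Vero cells, samples in triplicate on one occasion. Stocks at 20 mg/mL in DMSO, diluted in complete medium as 10-fold serial dilutions over 6 concentrations. Emetine used as reference. IC50 derived by non-linear dose-response curve fitting.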

[1] = tested on: Mycobacterium tuberculosis; test: Antibacterial activity against Mycobacterium tuberculosis H37RvMA grown in 7H9/ADC medium measured 7 to 14 days post inoculation by broth microdilution method; assay type: functional
[2] = tested on: Mycobacterium tuberculosis; test: Antibacterial activity against Mycobacterium tuberculosis H37RvMA grown in GAST/Fe medium measured 7 to 14 days post inoculation by broth microdilution method; assay type: functional
In short: (§1)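 H37RvMa grown to OD600 0.6–0.7, diluted 1:100 in GAST/Fe. Compounds two-fold serially diluted from a top concentration of 640 μM, in duplicate. Incubated at 37 °C with humidification.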

[3] = Kinetic solubility of the compound in pH 7.4 solution at 10 to 220 uM after 2 hrs by shake flask method; assay type: physicochemical; conditions: for Kinetic_solubility: buffer, pH 7.4, 2 h, 220 µM; for solubility kinetic at 2 h: pH 7.4 solution, pH 7.4, read-out: Kinetic_solubility
[4] = tested on: Mycobacterium tuberculosis; test: Antibacterial activity against wild type Mycobacterium tuberculosis H37Rv grown in GAST/Fe medium measured on day 14 post inoculation by broth microdilution method; assay type: functional; conditions: 336 h; in short: as §1
[5] = Kinetic solubility of the compound in fasted-state simulated intestinal fluid at 10 to 220 uM at pH 6.5 after 2 hrs by shake flask method; assay type: physicochemical; conditions: read-out: Kinetic_solubility
In short: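 Miniaturised shake flask. 10 mM DMSO stocks spiked 1:50 into duplicate FaSSIF (pH 6.5), 2% final DMSO. Shaken 2 h at 25 °C, filtered, analysed by HPLC-DAD against calibration standards (10–220 μM).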

[6] = Lipophilicity, log P of the compound at 100 uM at pH 7.4 after 3 hrs by shake-flask method; assay type: physicochemical; conditions: buffer
In short: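 Shake-flask method run in triplicate. A 10 mM stock was spiked into a 1:1 mixture of phosphate buffer (pH 7.4) and n-octanol, then shaken at 1500 rpm on an orbital shaker for 3 h at room temperature.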

[7] = tested on: Mycobacterium tuberculosis; test: Antibacterial activity against cytochrome bd oxidase knockout GFP-fused Mycobacterium tuberculosis H37RvMA grown in 7H9/GLU/ADC medium measured on day 7 and day 14 post inoculation by fluorescence plate reader assay; assay type: functional

SMILES	IC50 (Vero) [µM]	MIC99 [1] [µM]	MIC99 [2] [µM]	Kinetic_solubility [3] [µM]	MIC99 [4] [µM]	solubility kinetic at 2 h [3] [µM]	solubility kinetic at 2 h [5] [µM]	logD at 3 h, 100 µM [6]	MIC99 [7] [µM]
CN(Cc1ccc(F)cc1)c1cc(C(=O)Nc2ccccc2)ncn1	297	6.25 (≈ 2.1 µg/mL)	1.56 (≈ 0.525 µg/mL)	< 5	10 (≈ 3.36 µg/mL)	–	–	–	–
CN(C)CCOc1ccc(NC(=O)c2cc(N(C)Cc3ccc(F)cc3)ncn2)cc1	–	25 (≈ 10.6 µg/mL)	12.5 (≈ 5.29 µg/mL)	155	–	–	–	–	–
CN(Cc1ccc(F)cc1)c1cc(C(=O)Nc2ccccc2)cnn1	279	> 50	> 50	40	–	–	–	–	–
CN(Cc1ccccc1)c1cc(C(=O)Nc2ccccc2)ncn1	314	20 (≈ 6.37 µg/mL)	10 (≈ 3.18 µg/mL)	< 5	–	–	–	–	–
CC(C)NC(=O)c1cc(N(C)Cc2ccc(C(F)(F)F)cc2)ncn1	217	> 50	> 160	13	–	–	–	–	–
O=C(Nc1ccccc1)c1cc(OCc2ccccc2)ncn1	–	> 160	–	–	–	–	–	–	–
CN(CC1CCCCC1)c1cc(C(=O)Nc2ccccc2)ncn1	178	> 50	40 (≈ 13 µg/mL)	–	–	–	–	–	–
COc1ccc(NC(=O)c2cc(N(C)Cc3ccc(Cl)cc3)nc(N)n2)cc1	–	> 50	> 160	–	–	< 5	–	–	–
CN(Cc1ccc(F)cc1)c1cc(C(=O)Nc2ccon2)ncn1	–	> 50	160 (≈ 52.4 µg/mL)	–	–	–	–	–	–
CN(Cc1ccc(F)cc1)c1cncc(C(=O)Nc2ccc(F)cc2)n1	282	> 50	> 50	–	–	< 5	–	–	–
CN(Cc1ccc(C#N)cc1)c1cc(C(=O)Nc2ccccc2)ncn1	–	> 50	20 (≈ 6.87 µg/mL)	–	–	< 5	–	–	–
CN1CCN(c2cccc(NC(=O)c3cc(N(C)Cc4ccc(F)cc4)ncn3)c2)CC1	118	37 (≈ 16.1 µg/mL)	37 (≈ 16.1 µg/mL)	74	–	–	–	–	–
COc1ccc(NC(=O)c2cc(N(C)Cc3ccccc3)ncn2)cc1	287	20 (≈ 6.97 µg/mL)	10 (≈ 3.48 µg/mL)	–	–	–	< 5	4.07	>20
C[C@H]1COc2c(N3CCN(C)CC3)c(F)cc3c(=O)c(C(=O)O)cn1c23 [LEVOFLOXACIN]	–	–	–	–	0.64 (≈ 0.231 µg/mL)	–	–	–	–
CN(Cc1ccccc1)c1cc(C(=O)N(C)c2ccccc2)ncn1	–	> 160	–	–	–	–	–	–	–
CC(=O)N1CCN(c2ccc(NC(=O)c3cc(N(C)Cc4ccc(C(F)(F)F)nc4)ncn3)cc2)CC1	> 50	4.7 (≈ 2.41 µg/mL)	2.3 (≈ 1.18 µg/mL)	–	–	< 5	–	–	–
CN(Cc1ccccn1)c1cc(C(=O)Nc2ccccc2)ncn1	–	> 160	–	–	–	–	–	–	–
CN(Cc1cccc(Cl)c1)c1cc(C(=O)Nc2ccccc2)ncn1	–	20 (≈ 7.06 µg/mL)	10 (≈ 3.53 µg/mL)	< 5	–	–	–	–	–
CN(Cc1ccc(Cl)cc1)c1cc(C(=O)Nc2ccncc2)ncn1	282	–	10 (≈ 3.54 µg/mL)	< 5	–	–	–	–	–
CN(Cc1ccc(F)cc1)c1cc(C(Nc2ccc(F)cc2)C(F)(F)F)ncn1 (stereo unspecified)	41.7	37 (≈ 15.1 µg/mL)	19 (≈ 7.76 µg/mL)	< 5	–	–	–	–	–
Cc1c(C(=O)Nc2ccc(F)cc2)ncnc1N(C)Cc1ccc(F)cc1	271	> 50	37 (≈ 13.6 µg/mL)	–	–	< 5	–	–	–
CN(c1ccccc1)c1cc(C(=O)Nc2ccccc2)ncn1	–	> 160	–	< 5	–	–	–	–	–
NNC(=O)c1ccncc1 [ISONIAZID]	–	–	–	–	0.18 (≈ 0.0247 µg/mL)	–	–	–	–
CN(Cc1ccc(C(F)(F)F)cc1)c1cc(C(=O)Nc2ncn(C)n2)ncn1	28	50 (≈ 19.6 µg/mL)	10 (≈ 3.91 µg/mL)	173	–	–	–	–	–

SMILES	IC50 (Vero) [µM]	MIC99 [1] [µM]	MIC99 [2] [µM]	Kinetic_solubility [3] [µM]	MIC99 [4] [µM]	solubility kinetic at 2 h [3] [µM]	solubility kinetic at 2 h [5] [µM]	logD at 3 h, 100 µM [6]	MIC99 [7] [µM]
O=C(Nc1ccccc1)c1cc(N2CCc3ccccc3C2)ncn1	–	> 160	> 160	< 5	–	–	–	–	–
CN(Cc1ccc(F)cc1)c1nc(C(=O)Nc2ccccc2)cs1	279	> 50	> 50	–	–	< 5	–	–	–
CCN(Cc1ccc(Cl)cc1)c1cc(C(=O)Nc2ccccc2)ncn1	272	> 50	40 (≈ 14.7 µg/mL)	5	–	–	–	–	–
CN(Cc1ccc(F)cc1)c1cc(-c2nnc(-c3ccccc3)[nH]2)ncn1	277	> 50	25 (≈ 9.01 µg/mL)	< 5	–	–	–	–	–
O=C(Nc1ccccc1)c1cc(NCc2ccccc2)ncn1	–	> 160	–	< 5	–	–	–	–	–
COc1ccc(NC(=O)c2cc(N(C)Cc3ccc(Cl)cc3)nc(NC3CC3)n2)cc1	–	> 50	> 160	5	–	–	–	–	–
COc1ccc(NC(=O)c2ccnc(N(C)Cc3ccc(F)cc3)n2)cc1	273	> 50	> 50	–	–	< 5	–	–	–
CN1CCN(c2ccc(NC(=O)c3cc(N(C)Cc4ccc(C(F)(F)F)nc4)ncn3)cc2)CC1	45.2	12.5 (≈ 6.07 µg/mL)	12.5 (≈ 6.07 µg/mL)	165	–	–	–	–	–
CN(Cc1ccc(F)cc1)c1cc(C(=O)Nc2ccc(N3CCOCC3)cc2)ncn1	237	0.78 (≈ 0.329 µg/mL)	0.6 (≈ 0.253 µg/mL)	< 5	–	–	–	–	–
CN(Cc1ccc(Cl)cc1)c1cc(C(=O)Nc2ccccc2)ncn1	207	5 (≈ 1.76 µg/mL)	2.3 (≈ 0.811 µg/mL)	< 5	–	–	–	–	–
COc1ccc(NC(=O)c2cc(N(C)Cc3cccc(F)c3)ncn2)cc1	272	37 (≈ 13.6 µg/mL)	5 (≈ 1.83 µg/mL)	–	2.5 to 5 (≈ 0.916 to 1.83 µg/mL)	–	–	–	–
CN(Cc1ccc(F)cc1)c1cc(C(=O)Nc2ccn(C)n2)ncn1	–	> 50	40 (≈ 13.6 µg/mL)	90	–	–	–	–	–
CN(Cc1ccc(F)cc1)c1ccnc(C(=O)Nc2ccccc2)c1	298	–	10 (≈ 3.35 µg/mL)	–	–	< 5	–	–	–
CN(CCc1ccccc1)c1cc(C(=O)Nc2ccccc2)ncn1	–	80 (≈ 26.6 µg/mL)	–	< 5	–	–	–	–	–
CN(Cc1ccccc1Cl)c1cc(C(=O)Nc2ccccc2)ncn1	–	> 160	–	< 5	–	–	–	–	–
COc1ccc(NC(=O)c2cc(N(C)Cc3ccc(F)cc3)ncn2)cc1	60.5	5 (≈ 1.83 µg/mL)	2.5 (≈ 0.916 µg/mL)	62	–	–	–	–	–
Cc1csc(NC(=O)c2cc(N(C)Cc3ccc(F)cc3)ncn2)n1	–	37 (≈ 13.2 µg/mL)	5 (≈ 1.79 µg/mL)	< 5	–	–	–	–	–
O=C(Nc1ccccc1)c1ccc(=O)n(Cc2ccc(F)cc2)c1	310	> 50	> 50	170	–	–	–	–	–
CN(Cc1ccc(C(F)(F)F)nc1)c1cc(C(=O)Nc2ccc(N3CCOCC3)cn2)ncn1	211	3.13 (≈ 1.48 µg/mL)	2.3 (≈ 1.09 µg/mL)	< 5	–	–	–	–	–
COCCOc1ccc(NC(=O)c2cc(N(C)Cc3ccc(F)cc3)ncn2)cc1	244	2.3 (≈ 0.944 µg/mL)	1.56 (≈ 0.64 µg/mL)	< 5	–	–	–	–	–
CN(Cc1ccc(F)cc1)c1cc(NC(=O)c2ccccc2)ncn1	–	–	> 160	5	–	–	–	–	–
Cc1nc(C(=O)Nc2ccccc2)cc(N(C)Cc2ccc(Cl)cc2)n1	–	> 160	> 160	–	–	–	–	–	–
CN1CCN(c2ccc(NC(=O)c3cc(N(C)Cc4ccc(F)cc4)ncn3)cn2)CC1	126	> 50	19 (≈ 8.27 µg/mL)	150	–	–	–	–	–
